In ChEMBL document CHEMBL1777756, “Discovery of Novel Benzo[a]phenoxazine SSJ-183 as a Drug Candidate for Malaria” (ACS Med Chem Lett, 2010):

Columns and labels:
[1] = system: Plasmodium falciparum; experiment: Antimalarial activity against chloroquine and pyrimethamine resistant Plasmodium falciparum K1; format: functional, organism-based
Outline: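 IC50 was determined in vitro against the chloroquine- and pyrimethamine-resistant P. falciparum K1 strain. Values are the mean of two independent assays.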

[2] = system: L6; experiment: Cytotoxicity against rat L6 cells; format: cell-based
Outline: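 Cytotoxicity was tested against L-6 rat myoblasts, with IC50 determined. Values are the mean of two independent assays.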

[3] = Selectivity index, ratio of IC50 for rat L6 cells to IC50 for Plasmodium falciparum K1; format: toxicity, cell-based; settings: read-out: Ratio IC50
Outline: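 Selectivity index is IC50 against L-6 cells divided by IC50 against chloroquine/pyrimethamine-resistant P. falciparum K1. Each IC50 is the mean of two independent assays.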

[4] = system: Plasmodium berghei; experiment: Antimalarial activity against Plasmodium berghei NK-65 infected in ICR mouse assessed as inhibition of parasitemia at 100 mg/kg, po administered as single dose on day 1 measured on day 4; format: functional
Outline: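 Compound was formulated at 100 mg/kg in 5% glucose/10% ethanol or in 7% Tween 80/3% ethanol. The suspension was given as a single oral dose on day 1 to female ICR mice infected with P. berghei NK-65. Parasitemia was determined on day 4 after infection. Treated-group mean is expressed as percent difference from the control-group mean.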

[5] = system: Plasmodium berghei; experiment: Antimalarial activity against Plasmodium berghei NK-65 infected in ICR mouse assessed as survival days at 100 mg/kg, po administered as single dose (reference value: 6 days); format: functional
Outline: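 Female ICR mice infected with P. berghei NK-65 received a single oral dose of 100 mg/kg on day 1. The compound was given as a suspension in 5% glucose/10% ethanol or in 7% Tween 80/3% ethanol. Parasitemia was read on day 4 as percent reduction relative to untreated controls, and mean survival days were recorded.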

SMILES	IC50 [1]	IC50 [2]	selectivity ratio [3]	inhibition in vivo at 100 mg/kg [4]	MSD [5]
CCCN(CCC)c1ccc2nc3c4ccccc4/c(=N/c4ccncc4)cc-3oc2c1.Cl.Cl	50 nM	67100 nM	1340	15.3%	6.3 days
CCN(CC)c1cc(C)c2nc3c4ccccc4/c(=N/c4ccncc4)cc-3oc2c1.Cl.Cl	180 nM	86600 nM	481	99.7%	13 days
CCN(CC)c1ccc2nc3c4ccccc4/c(=N\c4ccc5ccccc5n4)cc-3oc2c1	27 nM	67900 nM	2520	81%	10.3 days
CCN(CC)c1ccc2nc3c4ccccc4/c(=N/c4ccc(C)cc4)cc-3oc2c1.Cl	232 nM	123000 nM	531	0%	6.3 days
CCN(CC)c1ccc2nc3c4ccccc4/c(=N/c4cc[n+](Cc5ccccc5)cc4)cc-3oc2c1.[Cl-]	24 nM	750 nM	31	39%	7.3 days
CC[N+](CC)=c1ccc2nc3c(ccc4ccccc43)oc-2c1	606 nM	3820 nM	6.3	–	–
CCN(CC)c1ccc2nc3c4ccccc4/c(=N/c4ccccc4)cc-3oc2c1.Cl	191 nM	165000 nM	863	0%	6.3 days
CCN(CC)c1ccc2nc3c4ccccc4/c(=N\c4cccnc4)cc-3oc2c1	23 nM	117000 nM	5090	62.7%	10 days
CCN(CC)c1ccc2nc3c4ccccc4/c(=N\c4ncccn4)cc-3oc2c1	5 nM	13600 nM	2730	3.3%	6.3 days
CCN(CC)c1ccc2nc3c4ccccc4/c(=N/c4cc[n+](C)cc4)cc-3oc2c1.[I-]	9 nM	1560 nM	174	22%	6.6 days
CCN(CC)c1ccc2nc3c4ccccc4c(=O)cc-3oc2c1 [NILE RED]	868 nM	65900 nM	76	15%	6.3 days
CCN(CC)c1ccc2nc3c4ccccc4/c(=N\c4ncc(Cl)cc4Cl)cc-3oc2c1	63 nM	180000 nM	2860	14.7%	6.3 days
CCN(CC)c1ccc2nc3c4ccccc4/c(=N\c4ccccn4)cc-3oc2c1	15 nM	15800 nM	1050	> 99.9%	8.3 days
CC[N+](CC)=c1ccc2nc3c(cc(N)c4ccccc43)oc-2c1.[Cl-] [NILE BLUE HYDROCHLORIDE]	15.6 nM	43100 nM	2760	15%	6.6 days
CN(C)c1ccc2nc3c4ccccc4/c(=N/c4ccncc4)cc-3oc2c1	8.1 nM	165000 nM	20400	> 99.9%	10 days
CCN(CC)CCCC(C)Nc1ccnc2cc(Cl)ccc12 (stereo not given) [CHLOROQUINE]	–	–	–	> 99.9%	12.6 days
CCN(CC)c1ccc2nc3c4ccc(Br)cc4/c(=N/c4ccccn4)cc-3oc2c1	38 nM	> 190000 nM	> 5010	12.7%	6.3 days
c1ccc2/c(=N/c3ccncc3)cc3oc4cc(N5CCOCC5)ccc4nc-3c2c1	29 nM	96900 nM	3340	97.9%	7.3 days
CCN(CCNS(C)(=O)=O)c1cc(C)c2nc3c4ccccc4/c(=N/c4ccncc4)cc-3oc2c1.Cl.Cl	17 nM	14800 nM	887	> 99.9%	15.7 days
CCN(CC)c1ccc2nc3c4ccc(Br)cc4/c(=N/c4ccncc4)cc-3oc2c1	11 nM	> 190000 nM	> 17300	14.2%	6.6 days
CCCCN(CCCC)c1ccc2nc3c4ccccc4/c(=N/c4ccncc4)cc-3oc2c1.Cl.Cl	195 nM	63800 nM	327	5.6%	6.3 days
CCN(CC)c1ccc2nc3c4ccccc4/c(=N/c4nc5ccc(OC)cc5s4)cc-3oc2c1	112 nM	168000 nM	1490	11.4%	6.3 days
